Assay results published in ChEMBL document CHEMBL1141356, “Derrubone, an inhibitor of the Hsp90 protein folding machinery” (J Nat Prod, 2007).
The source made the active and inactive calls. The calls are words filed in the database; no cut-off is given here.

How the values were obtained:
[1] = Inhibition of Hsp90
How it was run: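 Thermally denatured firefly luciferase refolded in rabbit reticulocyte lysate at room temperature. Run in triplicate and repeated at least twice; luminescence read with 10 s integration. IC50 is the concentration that cuts recovery of luciferase activity by 50% versus DMSO. Linearity checked by anti-luciferase Western blot over the time course.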

[2] = Effect on binding of Hsp90 to HR1 relative to control
Oryctolagus cuniculus [3] = organism: Oryctolagus cuniculus; experiment: Inhibition of Hsp90-dependent luciferase refolding in rabbit reticulocyte at 100 uM after 20 mins
Oryctolagus cuniculus [4] = organism: Oryctolagus cuniculus; experiment: Inhibition of Hsp90-dependent maturation and activation of heme-regulated eIF2-alpha kinase in heme-deficient rabbit reticulocyte lysate at 100 uM
Bos taurus = organism: Bos taurus; experiment: Inhibition of ATPase activity of bovine Hsp70 at upto 400 uM
How it was run: (§1)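 Intrinsic ATPase measured with purified chaperone (bovine Hsp70 or bacterial DnaK, 1 µM) and 1 mM ATP, 3 h at 37 °C, compound or DMSO. Malachite green-molybdate added, then quenched with 3% sodium citrate; absorbance read at 620 nm. Compound tested up to 400 µM. Result is % of solvent control, mean of triplicates.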

[5] = Inhibition of ATPase activity of bacterial DnaK at upto 400 uM; how it was run: as §1
MCF7 = experiment: Antiproliferative activity against human MCF7 cells expressing ERalpha; format: functional, cell-based
How it was run: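 MCF-7 cells (ERα-positive human breast cancer) grown in 1:1 DMEM:Ham's F-12 with nonessential amino acids, 2 mM L-glutamine, streptomycin, penicillin and 10% FBS at 37 °C, 5% CO2. Antiproliferative IC50 derived from three separate experiments, each run in triplicate.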

Heat shock protein HSP90 [6] = target: T1, Heat shock protein HSP90 (Homo sapiens, UniProt P07900+P08238); experiment: Inhibition of Hsp90 in human SkBr3 cells assessed as induction of Her2 degradation by ELISA; format: cell-based
How it was run: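 SkBr3 cells seeded at 3000/well, attached overnight, then treated 24 h. Washed with ice-cold PBS/1% Tween and fixed with -20 °C methanol, 10 min at 4 °C. Blocked in 5% BSA/PBST 1 h. Rabbit anti-Her2 (1:500) overnight at 4 °C, then HRP anti-rabbit (1:1000) 2 h at rt; chemiluminescence read. IC50 from three experiments in triplicate.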

Heat shock protein HSP90 [7] = target: T1, Heat shock protein HSP90; experiment: Inhibition of Hsp90 in human MCF7 cells assessed as induction of Raf degradation after 36 hrs by Western blot analysis; format: cell-based
How it was run: (§2)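 MCF-7 cells grown in DMEM:Ham's F-12 (1:1) with nonessential amino acids, 2 mM L-glutamine, antibiotics and 10% FBS. Seeded at 1 × 10^6 per dish, attached overnight, treated with varying concentrations for 36 h at 37 °C, 5% CO2. Harvested for Western blot of client proteins. Controls were GA 500 nM and DMSO.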

Heat shock protein HSP90 [8] = target: T1, Heat shock protein HSP90; experiment: Inhibition of Hsp90 in human MCF7 cells assessed as induction of Akt degradation after 36 hrs by Western blot analysis; format: cell-based; how it was run: as §2
Heat shock protein HSP90 [9] = target: T1, Heat shock protein HSP90; experiment: Inhibition of Hsp90 in human MCF7 cells assessed as induction of ERalpha degradation after 36 hrs by Western blot analysis; format: cell-based; how it was run: as §2
Heat shock protein HSP90 [10] = target: T1, Heat shock protein HSP90; experiment: Inhibition of Hsp90 in human MCF7 cells assessed as induction of Her2 degradation after 36 hrs by Western blot analysis; format: cell-based
Heat shock protein HSP90 [11] = target: T1, Heat shock protein HSP90; experiment: Inhibition of Hsp90 in human MCF7 cells assessed as induction of actin degradation after 36 hrs by Western blot analysis; format: cell-based; how it was run: as §2
SK-BR-3 = experiment: Antiproliferative activity against human SkBr3 cells ERalpha-negative and overexpressing Her2
Oryctolagus cuniculus [12] = organism: Oryctolagus cuniculus; experiment: Inhibition of Hsp90-dependent activation of heme-regulated Eif2-alpha kinase in heme-deficient rabbit reticulocyte lysate at 100 uM
[13] = Inhibition of Hsp90 in cell based assay

## CC1(C)C=Cc2c(cc3occ(-c4ccc5c(c4)OCO5)c(=O)c3c2O)O1
[1]
  Activity: inactive

## COc1cc(OC)c2c(=O)c(-c3ccc4c(c3)OCO4)coc2c1
[1]
  Activity: inactive

## COc1cc(OC)c2c(OC)c(-c3ccc4c(c3)OCO4)c(=O)oc2c1
[1]
  Activity: inactive

## COc1ccc(-c2c(O)c3c(OC)c4c(cc3oc2=O)OC(C)(C)C=C4)cc1
[1]
  Activity: inactive

## COC1=C2C[C@@H](C)C[C@H](OC)[C@H](O)[C@@H](C)/C=C(\C)[C@H](OC(N)=O)[C@@H](OC)/C=C\C=C(/C)C(=O)NC(=CC1=O)C2=O (stereo in doubt) [GELDANAMYCIN]
[1]
  IC50: < 0.1 µM
[2]
  Activity: 80%

## CC(C)=CCc1c(O)cc2occ(-c3ccc4c(c3)OCO4)c(=O)c2c1O [DERRUBONE]
[1]
  IC50: 0.23 µM
Oryctolagus cuniculus [3]
  Activity: Active
Oryctolagus cuniculus [4]
  Activity: Active
Bos taurus
  Activity: inactive
[5]
  Activity: inactive
[2]
  Activity: 46%
MCF7
  IC50: 9 µM
Heat shock protein HSP90 [6]
  IC50: 14 µM
Heat shock protein HSP90 [7]
  Activity: Active
Heat shock protein HSP90 [8]
  Activity: Active
Heat shock protein HSP90 [9]
  Activity: Active
Heat shock protein HSP90 [10]
  Activity: Active
Heat shock protein HSP90 [11]
  Activity: Active
SK-BR-3
  IC50: 12 µM
Oryctolagus cuniculus [12]
  Activity: Active

## CO[C@@H]1[C@@H](OC(N)=O)[C@@H](O)[C@H](Oc2ccc3c(O)c(NC(=O)c4ccc(O)c(CC=C(C)C)c4)c(=O)oc3c2C)OC1(C)C [NOVOBIOCIN]
[13]
  IC50: 500 µM

## C[C@@H]1C[C@H]2O[C@@H]2C=C/C=C/C(=O)Cc2c(Cl)c(O)cc(O)c2C(=O)O1 [RADICICOL]
[1]
  IC50: < 0.1 µM
